In ChEMBL document CHEMBL1153749, “Flavonoids from the heartwood of the Thai medicinal plant Dalbergia parviflora and their effects on estrogenic-responsive human breast cancer cells” (2009):

Columns and labels:
Type in all cases: functional
[1] = system: T47D; assay: Estrogenic activity in luciferase transfected human T47D cells assessed as drug level causing stimulation of cell proliferation equivalent to 10 pM estradiol by luciferase reporter gene assay
Summary of the method: (§1)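 Reporter assay in MCF-7 or T47D cells transiently transfected with luciferase. Compounds tested from 0.01 to 10 µM. Luciferase induction is expressed as the compound concentration equivalent to the 10 or 100 pM estradiol response. Values come from linear regression over at least five concentrations in quadruplicate.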

[2] = system: MCF7; assay: Estrogenic activity in human MCF7 cells assessed as drug level causing stimulation of cell proliferation equivalent to 100 pM estradiol after 96 hrs by alamar blue assay
Summary of the method: (§2)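 Cells seeded at 10^4 per well in phenol red-free RPMI with 5% DCC-treated FBS. Compounds added in DMSO (vehicle control 1% DMSO) for 96 h at 37 °C, 5% CO2, with serial estradiol dilutions run alongside. Alamar Blue for 3 h, fluorescence ex 530/em 590 nm. Estradiol-equivalent concentration fitted by linear regression from at least five concentrations in quadruplicate.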

[3] = system: T47D; assay: Estrogenic activity in human T47D cells assessed as drug level causing stimulation of cell proliferation equivalent to 10 pM estradiol after 96 hrs by alamar blue assay; summary of the method: as §2
[4] = system: MCF7; assay: Estrogenic activity in human MCF7 cells assessed as drug level causing stimulation of cell proliferation equivalent to 10 pM estradiol after 96 hrs by alamar blue assay; summary of the method: as §2
[5] = system: MCF7; assay: Estrogenic activity in luciferase transfected human MCF7 cells assessed as drug level causing stimulation of cell proliferation equivalent to 10 pM estradiol by luciferase reporter gene assay; summary of the method: as §1
[6] = system: MCF7; assay: Estrogenic activity in luciferase transfected human MCF7 cells assessed as drug level causing stimulation of cell proliferation equivalent to 100 pM estradiol by luciferase reporter gene assay; summary of the method: as §1
[7] = system: T47D; assay: Estrogenic activity in luciferase transfected human T47D cells assessed as drug level causing stimulation of cell proliferation equivalent to 100 pM estradiol by luciferase reporter gene assay; summary of the method: as §1
[8] = system: T47D; assay: Estrogenic activity in human T47D cells assessed as drug level causing stimulation of cell proliferation equivalent to 100 pM estradiol after 96 hrs by alamar blue assay; summary of the method: as §2

## O=C(/C=C/c1ccc(O)cc1)c1ccc(O)cc1O [ISOLIQUIRITIGENIN]
[1]
  Activity: >100 µM
[2]
  Activity: 4 µM
[3]
  Activity: 1 µM
[4]
  Activity: 1.1 µM
[5]
  Activity: 0.01 µM
[6]
  Activity: >100 µM
[7]
  Activity: >100 µM
[8]
  Activity: >100 µM

## COc1cc(O)c(-c2coc3cc(O)ccc3c2=O)cc1O [KHRINONE A]
[1]
  Activity: 5.6 µM
[2]
  Activity: >100 µM
[3]
  Activity: >100 µM
[4]
  Activity: >100 µM
[5]
  Activity: >100 µM
[6]
  Activity: >100 µM
[7]
  Activity: 8.4 µM
[8]
  Activity: >100 µM

## COc1ccc([C@@H]2COc3cc(O)ccc3C2)c(O)c1
[1]
  Activity: >100 µM
[2]
  Activity: >100 µM
[3]
  Activity: 0.02 µM
[4]
  Activity: >100 µM
[5]
  Activity: >100 µM
[6]
  Activity: >100 µM
[7]
  Activity: >100 µM
[8]
  Activity: 0.2 µM

## COc1ccc([C@@]2(O)COc3cc(O)ccc3C2=O)c(O)c1O [ISODARPARVINOL B]
[1]
  Activity: >100 µM
[2]
  Activity: >100 µM
[3]
  Activity: >100 µM
[4]
  Activity: >100 µM
[5]
  Activity: 1.2 µM
[6]
  Activity: 3.4 µM
[7]
  Activity: >100 µM
[8]
  Activity: >100 µM

## COc1ccc(-c2coc3cc(O)cc(O)c3c2=O)c(OC)c1O [KHRINONE C]
[1]
  Activity: 0.2 µM
[2]
  Activity: 93.3 µM
[3]
  Activity: 0.2 µM
[4]
  Activity: 4.5 µM
[5]
  Activity: >100 µM
[6]
  Activity: >100 µM
[7]
  Activity: 2 µM
[8]
  Activity: 8.6 µM

## COC1=CC(=O)C(c2coc3cc(O)ccc3c2=O)=CC1=O [BOWDICHIONE]
[1]
  Activity: >100 µM
[2]
  Activity: 1.4 µM
[3]
  Activity: >100 µM
[4]
  Activity: 0.01 µM
[5]
  Activity: 0.7 µM
[6]
  Activity: 0.9 µM
[7]
  Activity: >100 µM
[8]
  Activity: >100 µM

## O=C1C[C@@H](c2ccc(O)cc2)Oc2cc(O)ccc21 [LIQUIRTIGENIN]
[1]
  Activity: 0.01 µM
[2]
  Activity: 0.65 µM
[3]
  Activity: 0.64 µM
[4]
  Activity: 0.1 µM
[5]
  Activity: 0.01 µM
[6]
  Activity: 0.01 µM
[7]
  Activity: 5.9 µM
[8]
  Activity: >100 µM

## COc1cc(OC)c(-c2coc3cc(O)cc(O)c3c2=O)cc1OC
[1]
  Activity: 6.3 µM
[2]
  Activity: >100 µM
[3]
  Activity: 0.1 µM
[4]
  Activity: >100 µM
[5]
  Activity: 5.4 µM
[6]
  Activity: 7.8 µM
[7]
  Activity: >100 µM
[8]
  Activity: >100 µM

## COc1ccc(-c2coc3cc(O)cc(O)c3c2=O)cc1O [PRATENSEIN]
[1]
  Activity: >100 µM
[2]
  Activity: 50.4 µM
[3]
  Activity: 6.4 µM
[4]
  Activity: 4.5 µM
[5]
  Activity: >100 µM
[6]
  Activity: >100 µM
[7]
  Activity: >100 µM
[8]
  Activity: >100 µM

## COc1ccc(-c2coc3cc(O)ccc3c2=O)cc1 [FORMONONETIN]
[1]
  Activity: 0.01 µM
[2]
  Activity: >100 µM
[3]
  Activity: 0.03 µM
[4]
  Activity: >100 µM
[5]
  Activity: 0.01 µM
[6]
  Activity: 0.01 µM
[7]
  Activity: 0.01 µM
[8]
  Activity: >100 µM

## COc1cc(O)ccc1C/C=C/c1ccc(O)cc1 [XENOGNOSIN]
[1]
  Activity: 0.01 µM
[2]
  Activity: 4.6 µM
[3]
  Activity: 0.7 µM
[4]
  Activity: 0.1 µM
[5]
  Activity: >100 µM
[6]
  Activity: >100 µM
[7]
  Activity: 5.7 µM
[8]
  Activity: >100 µM

## COc1c(O)cc2occ(-c3ccc(O)cc3)c(=O)c2c1O [TECTORIGENIN]
[1]
  Activity: 1.4 µM
[2]
  Activity: 2.7 µM
[3]
  Activity: 0.3 µM
[4]
  Activity: 0.5 µM
[5]
  Activity: >100 µM
[6]
  Activity: >100 µM
[7]
  Activity: 2.2 µM
[8]
  Activity: 6.9 µM

## O=C1C[C@@H](c2ccccc2)Oc2cc(O)cc(O)c21 [PINOCEMBRIN]
[1]
  Activity: >100 µM
[2]
  Activity: >100 µM
[3]
  Activity: 7.6 µM
[4]
  Activity: 17 µM
[5]
  Activity: >100 µM
[6]
  Activity: >100 µM
[7]
  Activity: >100 µM
[8]
  Activity: >100 µM

## COc1ccc([C@@H]2COc3cc(O)ccc3C2)c(OC)c1O
[1]
  Activity: 6.3 µM
[2]
  Activity: >100 µM
[3]
  Activity: 0.4 µM
[4]
  Activity: >100 µM
[5]
  Activity: 0.9 µM
[6]
  Activity: 7.8 µM
[7]
  Activity: >100 µM
[8]
  Activity: 6.4 µM
